Drawing on PubChem BioAssay, this text covers activation, potentiation and outcome for 30 compounds.

Test [1] in a line: nonspecific flux increase, KCNQ1-free cells – parental CHO cells, counter-screen for KCNQ1 potentiator project (AID 493006;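 active means duplicate-averaged activation above buffer control mean plus 5 SD of those controls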;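 on activation: fluorescence ratio of max minus min over baseline after K+ and Tl+ depolarization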). Conditions: parental CHO-K1 cells, FluxOR thallium flux, at 10 µM; stronger effect = higher value. An outline of the steps:
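Material: parental CHO-K1 cells, FluxOR dye-loaded; Also added: Potassium/thallium depolarization pulse; Schedule: overnight 37 °C plating, 90 min dye, 20 min dark compound; Signal: kinetic FluxOR fluorescence, 10 s baseline, 110 s after stimulus.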
In general terms: Counterscreens check selectivity or assay interference.

Test [2] concerns the target Potassium voltage-gated channel subfamily KQT member 1 (Homo sapiens) (UniProt P51787). In words: enhancement of KCNQ1 channel thallium flux – FluxOR thallium flux, CHO cells, duplicates, confirmation (AID 493007).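 On outcome: cells depolarized by a potassium plus thallium sulfate stimulus after compound.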 Conditions: KCNQ1 cell line, FluxOR thallium flux fluorescence, at 10 µM; stronger effect = higher value, % of reference activator effect, buffer zero. An outline of the steps: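 System: KCNQ1-expressing CHO cell line; technique: kinetic thallium influx fluorescence with FluxOR dye, 10 s baseline, 110 s post-stimulus; timing: dye 90 min then compound 20 min, both at room temperature; controls: buffer-only wells as 0% and R-L3 activator as 100%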

For test [3], the target named is Potassium voltage-gated channel subfamily KQT member 2 (Rattus norvegicus) (UniProt O88943). The test is described as follows: KCNQ2 thallium flux enhancement – KCNQ2-CHO-K1 cells, selectivity assay for KCNQ1 potentiator project (AID 493009;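 active means mean duplicate potentiation above the buffer control mean plus 5 SD of buffer wells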;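 further: assay conditions were tuned for KCNQ1 rather than KCNQ2 modulators; signal is max minus min fluorescence divided by baseline after thallium stimulus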). Particulars: FluxOR thallium flux fluorescence, at 10 µM; stronger effect = higher value, scaled: buffer 0, activator control 100.
In test [4] the target is Potassium voltage-gated channel subfamily KQT member 1 (Homo sapiens) (UniProt P51787). The test is described as follows: KCNQ1 activators by electrophysiology – IonWorks patch clamp, KCNQ1-CHO cells, orthogonal assay for KCNQ1 potentiator project, confirmation (AID 493184;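 active means current rise at least 3 SD above the untreated control mean in each of two repeat wells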). Particulars: automated patch clamp current, at 10 µM; stronger effect = higher value. An outline of the steps:
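Test system: KCNQ1-expressing CHO cells. Medium: pH 7.4 external bath. Probe or stimulus: voltage step from -90 mV holding to +40 mV, 2,000 ms. Compound: 10 µM final, single point. Detection: automated perforated-patch electrophysiology. Read-out: percent current increase versus pre-compound level. Repeats: two replicates.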

Activity calls are given as the source filed them.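 How the source made its calls, unless noted: active means potentiation averaged over duplicate wells exceeding buffer-only control mean by more than 3 SD; inactive means the rest.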

Chain of Potassium voltage-gated channel subfamily KQT member 2 (Rattus norvegicus) (O88943 whole entry, looked up): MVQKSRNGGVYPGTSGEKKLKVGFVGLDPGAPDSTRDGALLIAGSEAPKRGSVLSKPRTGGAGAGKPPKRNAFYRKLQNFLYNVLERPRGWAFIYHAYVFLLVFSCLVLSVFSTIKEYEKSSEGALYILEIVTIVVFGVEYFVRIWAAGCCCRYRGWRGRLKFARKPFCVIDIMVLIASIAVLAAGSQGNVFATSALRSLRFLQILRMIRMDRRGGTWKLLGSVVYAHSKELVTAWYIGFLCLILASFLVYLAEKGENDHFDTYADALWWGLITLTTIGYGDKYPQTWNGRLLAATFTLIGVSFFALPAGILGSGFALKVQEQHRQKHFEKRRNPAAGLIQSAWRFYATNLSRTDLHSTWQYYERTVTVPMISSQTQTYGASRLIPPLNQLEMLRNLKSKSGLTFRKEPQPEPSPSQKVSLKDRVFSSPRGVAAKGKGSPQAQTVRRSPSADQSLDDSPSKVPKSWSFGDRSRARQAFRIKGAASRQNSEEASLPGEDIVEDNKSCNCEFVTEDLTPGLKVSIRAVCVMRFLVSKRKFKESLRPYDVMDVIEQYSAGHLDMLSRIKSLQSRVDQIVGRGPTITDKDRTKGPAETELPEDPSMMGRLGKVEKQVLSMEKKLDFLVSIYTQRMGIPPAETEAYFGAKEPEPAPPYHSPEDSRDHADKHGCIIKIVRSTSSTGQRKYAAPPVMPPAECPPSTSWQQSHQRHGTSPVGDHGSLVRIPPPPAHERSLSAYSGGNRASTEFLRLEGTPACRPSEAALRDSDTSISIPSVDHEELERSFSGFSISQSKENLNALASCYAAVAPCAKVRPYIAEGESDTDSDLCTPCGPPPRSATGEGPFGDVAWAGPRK
Chain of Potassium voltage-gated channel subfamily KQT member 1 (Homo sapiens) (P51787 whole entry, looked up): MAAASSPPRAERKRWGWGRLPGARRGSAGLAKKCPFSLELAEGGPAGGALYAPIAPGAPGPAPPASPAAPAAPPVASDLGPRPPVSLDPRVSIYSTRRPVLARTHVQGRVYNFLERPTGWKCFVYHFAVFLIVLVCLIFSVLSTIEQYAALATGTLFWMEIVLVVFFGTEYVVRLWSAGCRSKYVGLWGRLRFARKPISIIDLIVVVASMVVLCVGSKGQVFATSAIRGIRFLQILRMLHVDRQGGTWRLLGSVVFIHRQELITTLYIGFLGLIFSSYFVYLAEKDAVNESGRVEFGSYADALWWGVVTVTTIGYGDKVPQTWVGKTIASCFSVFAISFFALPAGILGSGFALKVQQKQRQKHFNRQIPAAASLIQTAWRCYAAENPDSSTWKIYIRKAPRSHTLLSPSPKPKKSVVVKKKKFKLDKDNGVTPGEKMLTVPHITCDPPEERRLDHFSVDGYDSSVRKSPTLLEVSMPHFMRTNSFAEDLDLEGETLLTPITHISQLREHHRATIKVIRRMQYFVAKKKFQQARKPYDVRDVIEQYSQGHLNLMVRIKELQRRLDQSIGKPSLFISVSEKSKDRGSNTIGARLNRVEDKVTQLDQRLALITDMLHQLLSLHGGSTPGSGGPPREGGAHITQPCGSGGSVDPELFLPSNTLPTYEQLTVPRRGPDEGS

Turning to `CC(=O)N1CCN=C1SCc1ccc(F)cc1`, the activation in test [1] was 355% (active). The potentiation is 120% (active) in test [2] and 329% (active) in test [3]. In addition, the result in test [4] was inactive.
Turning to `CCc1nnc(NC(=O)CN2C(=O)c3ccccc3C2=O)s1`, the outcome in test [1], in test [2], in test [3] and in test [4] was inactive.
As for `COC(=O)COc1ccc(-c2ccccc2)cc1C=O`, in test [1], the activation is 179% (active). In addition, the potentiation was 34.5% (active) in test [2] and 216% (active) in test [3]. Besides, the result in test [4] was inactive.
The matching figures for `COc1ccc2c(-c3ccccc3)cc(=S)[nH]c2c1`: 210% (active), 50.5% (active), 231% (active) and “inactive”.
Regarding `CCC1CCCCN1S(=O)(=O)c1ccc(NC(=O)c2cccnc2)cc1` (stereo not given), the result in test [1], in test [2], in test [3] and in test [4] was inactive.
In the case of `CC(OC(=O)CCCNC(=O)c1ccc(Cl)cc1)C(=O)N(C)Cc1ccccc1` (stereo not given), the outcome in test [1], in test [2], in test [3] and in test [4] was inactive.
`CCOc1ccccc1NC(=O)CCC(=O)Nc1ccccc1OCC`: the outcome in test [1], in test [2], in test [3] and in test [4] was inactive.
Regarding `Cc1[nH]c(=S)sc1Cc1ccc(F)cc1`, the activation in test [1] was 286% (active). For the same compound, the potentiation is 101% (active) in test [2] and 300% (active) in test [3]. Further, in test [4], the result was inactive.
Regarding `O=C(Nc1nnc(-c2ccco2)o1)c1cccc(Cl)c1`, the result in test [1], in test [2], in test [3] and in test [4] was inactive.
Regarding `OC(c1cc(C(F)(F)F)nc2c(Cl)cc(Cl)cc12)C1CCCCN1` (stereo not given), the outcome in test [1], in test [2], in test [3] and in test [4] was inactive.
With `COc1cccc2sc(N(CCCN(C)C)C(=O)CCS(=O)(=O)c3ccccc3)nc12`, the outcome in test [1], in test [2], in test [3] and in test [4] was inactive.
For `Cc1cc(Cl)n2nc(C)c(-c3ccc(Cl)cc3)c2n1`, in test [1], the activation is 216% (active). Further, the values for the potentiation in test [2] and in test [3] were 256% (active) and 340% (active), respectively. Further, the result in test [4] was inactive.
For the compound `CCc1ccc(S(=O)(=O)Nc2cc3c(cc2N2CCCCC2)n(C)c(=O)c(=O)n3C)cc1`, the outcome in test [1], in test [2], in test [3] and in test [4] was inactive.
`CCC(CC)C(=O)Nc1cc([N+](=O)[O-])ccc1Cl`: the result in test [1], in test [2], in test [3] and in test [4] was inactive.
Consider `CCCCC(Nc1ncnc2ccccc12)C(=O)O` (stereo not given), for which the outcome in test [1], in test [2], in test [3] and in test [4] was inactive.
On to `O=C(COc1ncnc2ccc(Br)cc12)Nc1ccc(N2CCOCC2)cc1`, for which the outcome in test [1], in test [2], in test [3] and in test [4] was inactive.
Turning to `CCC(Cc1ccccc1)n1c(=S)[nH]c2ccccc2c1=O` (stereo not given), the result in test [1], in test [3] and in test [4] was inactive. Further, the potentiation in test [2] is 19% (active).
With `CN1CCN(C(=O)/C(=C/c2ccccc2)c2ccccc2)CC1`, the outcome in test [1], in test [2], in test [3] and in test [4] was inactive.
For `Cc1snnc1C(=O)NC(=S)Nc1ccccc1`, in test [1], the activation is 205% (active). The potentiation was 90% (active) in test [2] and 270% (active) in test [3]. Further, the result in test [4] was inactive.
`COc1cccc2sc(Nc3nnc(-c4ccc(F)cc4)o3)nc12`: the activation in test [1] was 394% (active). Moreover, the potentiation in test [2] was 202% (active); in test [3], 521% (active). For the same compound, the result in test [4] was inactive.
Regarding `O=C(NC(=S)NCCC1=CCCCC1)c1ccc(Br)o1`, the activation in test [1] is 212% (active). The potentiation was 304% (active) in test [2] and 371% (active) in test [3]. Also, the outcome in test [4] was inactive.
As for `NC(=O)COC(=O)c1ccccc1Nc1ccc(SC(F)F)cc1`, the outcome in test [1] and in test [4] was inactive. The potentiation in test [2] is 26% (active); in test [3] it was 147% (active).
On to `CN1CCN(c2nc(-c3cccs3)cc(C(F)(F)F)n2)CC1`, for which the activation in test [1] is 142% (active). Also, the result in test [2], in test [3] and in test [4] was inactive.
Turning to `Cc1nn(-c2ccccc2)c(Cl)c1/C=C1\SC(=S)NC1=O`, in test [1], the activation was 614% (active). In addition, the potentiation was 295% (active) in test [2] and 704% (active) in test [3]. The outcome in test [4] was inactive.
With `CCN(CC)c1ccc(NC(=S)NC(=O)c2ccco2)cc1`, in test [1], the activation is 263% (active). For the same compound, the potentiation was 104% (active) in test [2] and 322% (active) in test [3]. Further, the result in test [4] was inactive.
As to `Cc1cc(C)nc(NC(=O)/C=C/c2ccccc2Cl)n1`, the result in test [1], in test [2], in test [3] and in test [4] was inactive.
`O=C(CCn1c(=O)sc2ccccc21)NCc1ccco1`: the outcome in test [1], in test [2], in test [3] and in test [4] was inactive.
With `CCc1cccc(C)c1NC(=O)c1ccc2nc(N3CCOCC3)sc2c1`, the outcome in test [1], in test [2], in test [3] and in test [4] was inactive.
On to `Nc1ccc(C2(c3ccc(N)cc3)OC(=O)c3ccccc32)cc1`, for which the result in test [1], in test [2], in test [3] and in test [4] was inactive.
`COc1cc(OC)cc(C(=O)NNC(=O)C(=O)Nc2cc(OC)c(Cl)cc2OC)c1`: the activation in test [1] is 202% (active). Also, the potentiation was 64% (active) in test [2] and 213% (active) in test [3]. Besides, the result in test [4] was inactive.
